Screens deposited in PubChem by several laboratories.
STAT1 blocker = reduces IFN-gamma driven STAT1 reporter signal. 200,000 compounds, 0.35% hits. NIH 3T3 STAT1-luciferase reporter, luminescence. inhibition, % at 5.5 µM;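 active = inhibition above a set limit, the mean inhibition across all tested compounds plus 3 SD, cut at about 34% in these data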
STAT3 act = activators of IL-6 induced STAT3 signaling; U3A cells, IL-6 STAT3-luciferase reporter, luminescence; 100% = signal with IL-6 EC80 alone; activation (% of control), % at 5.6 µM; 190,000 compounds, 0.91% hits; AID 871;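 active = activation above the screen-wide mean of compound activation plus 3 SD, cut at about 130% in these data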
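Material: STAT3-luciferase reporter U3A cells. Controls: IL-6-treated wells, 100% activation. Read-out: % activation versus median of IL-6-stimulated wells. Probe or stimulus: IL-6 stimulus at 33 ng/mL final. Timing: compound 1 h, then IL-6 6 h at 37 °C. Signal: reporter luminescence signal.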
STAT3 inh = inhibitors of IL-6 induced STAT3 signaling; inhibition, % at 5.5 µM; U3A cells, IL-6 STAT3-luciferase reporter, luminescence; host cell line lacks STAT1; 190,000 compounds, 0.89% hits;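 active = inhibition above the mean inhibition across all screened compounds plus 3 SD, cut at about 44% in these data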
STAT1 activator = STAT1 signaling activation. activation (% of control), % at 5.5 µM. AID 932. NIH 3T3 STAT1-luciferase reporter, IFN-gamma, luminescence; 100% = IFN-gamma alone, no compound. 200,000 compounds, 2.6% hits;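 active = activation above the screen-wide mean activation plus 3 SD, cut at about 130% in these data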
APP 5'UTR act = activates APP 5'UTR luciferase reporter; SH-SY5Y APP 5'UTR luciferase reporter, luminescence; zero percent = DMSO vehicle wells; activation, % at 2 µM; 190,000 compounds, 1% hits; AID 1276;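 active = activation above a set limit, based on mean plus 3 SD of controls, cut at about 140% in these data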
NF-kB expr up = NF-kB expression increase, human neuronal cells. NF-kB reporter expression; stronger effect = higher value. fold change at 12.5 µM. 190,000 compounds, 1.6% hits; in the data active = fold change above about 3.3
Of the large screens only hits and unclear results are named; the others gave an inactive call; ! = a repeat was not active. The list is not random: actives were taken first. Their share in the collection is about 5.1%.

Cc1ccc(S(=O)(=O)N(C)c2c(C)ccc(S(=O)(=O)NC(C)(C)C)c2C)cc1	none
NS(=O)(=O)c1ccc(CCNC(=O)Cc2ccccc2[N+](=O)[O-])cc1	STAT3 act 133.2
Cc1nn(-c2ccc(F)cc2)c(Cl)c1/C=N/NC(=O)c1cccs1	STAT1 activator 141.9
C=CCNc1ncnc2c1[nH]c1ccc(C)cc12	STAT1 activator 139, APP 5'UTR act 179, NF-kB expr up 4.5
O=C(Nc1ncc(Cc2ccc(SC(F)F)cc2)s1)c1ccccc1	NF-kB expr up 3.6
FC(F)(F)c1ccc(Oc2ccc3cc(Br)ccc3c2)nc1	none
CC(CCCC(C)(C)O)NCc1cn[nH]c1-c1ccc2c(c1)OCO2 (configuration not stated)	none
C=CCNC(=S)Nc1sc2c(c1C#N)CCCC2	none
c1ccc(Sc2ncnc3c2oc2ccccc23)nc1	STAT1 activator 132
CN1/C(=C\C=O)C(C)(C)c2ccccc21	none
Oc1ccccc1-c1cc(-c2ccccc2Cl)[nH]n1	APP 5'UTR act 231, NF-kB expr up 8.7
O=C(COc1ccc(Br)cc1)Nc1ccc(Cc2ccncc2)cc1	none
c1ccc(-c2noc(CC3CCCCC3)n2)nc1	STAT1 activator 132.7
C/C(Sc1nnc(Cc2ccccc2)o1)=C(/O)c1ccccc1	none
Cc1cc(N)n2ncc(-c3cccc(Br)c3)c2n1	STAT1 activator 142
COc1ccc(C(=O)/C=C/c2ccc(O)cc2)cc1	NF-kB expr up 3.6 (no result: STAT3 act, STAT3 inh)
O=C(NCCc1ccccc1)c1ccc(Cl)c([N+](=O)[O-])c1	none
CCN(CC)c1ccc(-c2nn3c(-c4ccccc4OC)nnc3s2)cc1	STAT3 act 136.3
C/C(=N\NC(=S)Nc1cccc(C)c1)c1ccccc1	none
N#C/C(=C\c1ccc(Sc2ccccc2)o1)c1nc2ccccc2[nH]1	APP 5'UTR act 139
Cc1ccc(Nc2nc3ccccc3o2)cc1F	STAT1 activator 133, APP 5'UTR act 136
O=C(N/N=C\CCc1ccccc1)c1ccco1	STAT1 activator 134
CC(C)c1ccc(OCC(=O)N2CCCCCC2)c(Br)c1	STAT1 activator 137
CC(C)(C)c1ccc(/C=N/Nc2cccc(C(=O)O)c2)cc1	STAT1 blocker 37.8, STAT3 inh 45.9, NF-kB expr up 6.89
Cn1c(CC(=O)Nc2ccccc2)c(Sc2ccccc2)c2ccccc21	STAT3 act 135
CCOc1ccccc1NC(=O)CSc1nc2cccnc2n1C	none
Cc1ccccc1NC(=O)c1ccc([N+](=O)[O-])o1	NF-kB expr up 3.3
Cc1cc(C)cc(N(CC(=O)Nc2ccc(-c3nc4ccc(C)cc4s3)cc2)S(C)(=O)=O)c1	STAT1 activator 142
O=C(c1cc2ncc(Br)cn2n1)N1CCN(C(=O)c2ccco2)CC1	none
O=C(O)c1ccc(CNCc2ccccc2F)cc1	none
COCCNC(=O)c1ccc(CN2CCOCC2)cc1	none
O=C1CC(c2ccco2)CC(O)=C1C=Nc1cc(Cl)ccc1O (configuration not stated)	NF-kB expr up 3.4
Cc1cccc(OCCN2C(=O)C(=O)c3cc(C)ccc32)c1	NF-kB expr up 3.8
O=C(Nc1ccc(N2CCOCC2)c(Cl)c1)c1ccco1	STAT1 activator 148.6, NF-kB expr up 3.44
CCOC(=O)c1ccccc1NC(=O)CSc1nnc(C(C)C)n1CC	none
O=c1[nH]c(N/N=C/c2ccccc2)nc2ccccc12	STAT1 activator 144.7, APP 5'UTR act 139.7
O=C(COC(=O)c1ccc2ccccc2n1)c1ccccc1	none
Cc1ccc(NC(=O)c2cc(S(=O)(=O)c3ccccc3)ccc2Cl)cc1	none
NC1=NC(=O)/C(=C\C=C\c2ccccc2)S1	STAT1 activator 134.3
COc1ccc(NC(=O)c2ccccn2)cc1OC	none
CC(=O)c1ccc(NC(=O)c2cn(-c3ccccc3)nc2-c2ccncc2)cc1	none (no result: APP 5'UTR act)
O=C(CN1C(=O)NC2(CCCCCC2)C1=O)N1CCN(S(=O)(=O)c2ccc(Cl)cc2)CC1	none
COc1ccc2[nH]c3nc(SC(C)C)nnc3c2c1	APP 5'UTR act 184.6, NF-kB expr up 5.07
CC1CCC/C(=C\Nc2ccc3c(c2)OCO3)C1=O (configuration not stated)	STAT1 activator 133.2
C=CCn1c(=O)c2ccc(C(=O)NCc3ccccc3)cc2n(Cc2ccc(C)cc2)c1=O	none
COc1cc(S(=O)(=O)n2nc(C)cc2C)c(OC)cc1Cl	none
COc1cccc(C2c3[nH]c4ccccc4c3CCN2Cc2ncc[nH]2)c1 (configuration not stated)	none
COc1ccc(-c2nnc(N(C)C(=O)C3CCCO3)s2)cc1 (configuration not stated)	none
CCOc1ccc(C(=O)Nc2ccc3c(c2)OCCO3)cc1[N+](=O)[O-]	none
CCOC(=O)CNC(=O)CSc1nc(C)cc(C)c1C#N	none
CN(C)/C=C1/Oc2c(ccc3ccccc23)C1=O	none
O=C(O)c1cccc(N/N=C/c2cc(Br)cc(Br)c2O)c1	STAT1 activator 130.8
CC(=O)Nc1ccc(/C=N/N2C(=O)NC(C)(c3ccc(OC(F)F)cc3)C2=O)cc1 (configuration not stated)	none
O=c1oc2ccccc2cc1-c1cn2ccccc2n1	STAT1 blocker 81, STAT3 inh 96
Cc1c(NC(=O)COC(=O)C2(c3ccc(F)cc3)CCCC2)c(=O)n(-c2ccccc2)n1C	none
CN(C)S(=O)(=O)N1CCc2ccccc2C1	none
Cc1nc2sc(-c3ccccc3)cc2c(=O)n1-n1cccc1	STAT1 activator 145, APP 5'UTR act 142
O=C(Nc1ccc(-c2nc3ccccc3[nH]2)cc1)c1ccco1	STAT1 activator 141, APP 5'UTR act 169
Cc1sc(NC(=O)c2ccc(Cl)s2)c(C(N)=O)c1C	STAT3 act 159.4, STAT1 activator 167.2, APP 5'UTR act 142.4, NF-kB expr up 5.28
Cc1ccccc1-n1c(Cn2c(=O)sc3ccccc32)nnc1SCC(=O)NCC1CCCO1 (configuration not stated)	none
O=C(O)c1cccc(NC(=S)N/N=C/c2ccccc2OCc2cccc(Br)c2)c1	none
COc1cc(OC)cc(-c2nc(-c3ccccc3)no2)c1	none (no result: APP 5'UTR act)
O=C(CCSc1ccccc1)NC1CCCCCC1	STAT1 activator 143.9
COc1ccc(S(=O)(=O)CCC(=O)NCCc2ccc(C)cc2)cc1	none
CCN(CC)c1ncnc2c1ncn2Cc1c(Cl)cccc1Cl	none
COc1cc(C(=O)NC2=C(C#N)CCC2)cc(OC)c1OC	none
COC(=O)c1ccc(COc2ccccc2/C=C(\C#N)C(=O)Nc2c(C)cccc2C)cc1	none
CCOc1ccc(NC(=O)CSc2nc3c([nH]c4ccccc43)c(=O)n2C)cc1	STAT3 act 134
